Active and inactive are the calls of the source.
How the values were obtained:
Assay type in all cases: cell-based
Toll-like receptor 2 = Toll-like receptor 2 (Homo sapiens, UniProt O60603); assay: Agonist activity at human TLR2 stably expressed in HEK293 cells cotransfected with secreted alkaline phosphatase assessed as induction of NFkappaB activation by quanti-blue SEAP reporter gene based spectrophotometric method
Method in brief: (§1)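 HEK293 cells stably co-transfected with the matching human TLR (2, 3, 4, 5, 7, 8 or 9) and NF-κB/AP-1-driven secreted alkaline phosphatase were kept in selection medium. About 10^5 cells/ml were incubated with graded concentrations of stimulus. sAP was read at 620 nm with a chromogen in detection medium. EC50 came from four-parameter logistic fits on quadruplicates.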

[1] = biological target: T1, Toll-like receptor 7 (Homo sapiens) (UniProt Q9NYK1); assay: Agonist activity at human TLR7 stably expressed in HEK293 cells cotransfected with secreted alkaline phosphatase assessed as induction of NFkappaB activation by quanti-blue SEAP reporter gene based spectrophotometric method; method in brief: as §1
T1 sequence (whole entry): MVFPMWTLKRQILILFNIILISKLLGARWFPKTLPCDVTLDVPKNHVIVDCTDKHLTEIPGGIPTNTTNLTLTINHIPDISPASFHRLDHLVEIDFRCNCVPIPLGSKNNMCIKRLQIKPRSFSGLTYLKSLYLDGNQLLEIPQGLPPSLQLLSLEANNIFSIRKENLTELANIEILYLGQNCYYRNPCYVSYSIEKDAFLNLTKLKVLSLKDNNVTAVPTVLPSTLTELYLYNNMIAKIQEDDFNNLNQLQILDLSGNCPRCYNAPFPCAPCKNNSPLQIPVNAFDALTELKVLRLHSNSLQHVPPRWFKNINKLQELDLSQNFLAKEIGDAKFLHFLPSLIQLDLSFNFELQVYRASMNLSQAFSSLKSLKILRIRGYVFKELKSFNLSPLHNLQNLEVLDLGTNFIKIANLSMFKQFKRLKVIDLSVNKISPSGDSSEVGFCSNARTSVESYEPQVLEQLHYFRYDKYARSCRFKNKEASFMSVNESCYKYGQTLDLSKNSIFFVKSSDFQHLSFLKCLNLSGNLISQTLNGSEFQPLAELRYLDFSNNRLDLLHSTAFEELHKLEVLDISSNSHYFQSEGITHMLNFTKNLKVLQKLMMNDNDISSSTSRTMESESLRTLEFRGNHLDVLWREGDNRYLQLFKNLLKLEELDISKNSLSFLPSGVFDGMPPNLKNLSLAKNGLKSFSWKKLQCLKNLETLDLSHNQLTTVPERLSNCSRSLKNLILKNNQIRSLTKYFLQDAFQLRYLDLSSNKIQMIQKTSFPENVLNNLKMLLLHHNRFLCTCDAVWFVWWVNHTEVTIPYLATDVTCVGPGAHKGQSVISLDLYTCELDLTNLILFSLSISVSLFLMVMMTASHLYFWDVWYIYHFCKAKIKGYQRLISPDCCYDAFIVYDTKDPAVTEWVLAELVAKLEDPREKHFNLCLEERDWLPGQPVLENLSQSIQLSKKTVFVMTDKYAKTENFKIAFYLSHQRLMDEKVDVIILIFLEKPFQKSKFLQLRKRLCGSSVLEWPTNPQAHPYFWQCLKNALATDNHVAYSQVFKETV

[2] = biological target: T2, Toll-like receptor 9 (Homo sapiens) (UniProt Q9NR96); assay: Agonist activity at human TLR9 stably expressed in HEK293 cells cotransfected with secreted alkaline phosphatase assessed as induction of NFkappaB activation by quanti-blue SEAP reporter gene based spectrophotometric method; method in brief: as §1
T2 sequence (whole entry): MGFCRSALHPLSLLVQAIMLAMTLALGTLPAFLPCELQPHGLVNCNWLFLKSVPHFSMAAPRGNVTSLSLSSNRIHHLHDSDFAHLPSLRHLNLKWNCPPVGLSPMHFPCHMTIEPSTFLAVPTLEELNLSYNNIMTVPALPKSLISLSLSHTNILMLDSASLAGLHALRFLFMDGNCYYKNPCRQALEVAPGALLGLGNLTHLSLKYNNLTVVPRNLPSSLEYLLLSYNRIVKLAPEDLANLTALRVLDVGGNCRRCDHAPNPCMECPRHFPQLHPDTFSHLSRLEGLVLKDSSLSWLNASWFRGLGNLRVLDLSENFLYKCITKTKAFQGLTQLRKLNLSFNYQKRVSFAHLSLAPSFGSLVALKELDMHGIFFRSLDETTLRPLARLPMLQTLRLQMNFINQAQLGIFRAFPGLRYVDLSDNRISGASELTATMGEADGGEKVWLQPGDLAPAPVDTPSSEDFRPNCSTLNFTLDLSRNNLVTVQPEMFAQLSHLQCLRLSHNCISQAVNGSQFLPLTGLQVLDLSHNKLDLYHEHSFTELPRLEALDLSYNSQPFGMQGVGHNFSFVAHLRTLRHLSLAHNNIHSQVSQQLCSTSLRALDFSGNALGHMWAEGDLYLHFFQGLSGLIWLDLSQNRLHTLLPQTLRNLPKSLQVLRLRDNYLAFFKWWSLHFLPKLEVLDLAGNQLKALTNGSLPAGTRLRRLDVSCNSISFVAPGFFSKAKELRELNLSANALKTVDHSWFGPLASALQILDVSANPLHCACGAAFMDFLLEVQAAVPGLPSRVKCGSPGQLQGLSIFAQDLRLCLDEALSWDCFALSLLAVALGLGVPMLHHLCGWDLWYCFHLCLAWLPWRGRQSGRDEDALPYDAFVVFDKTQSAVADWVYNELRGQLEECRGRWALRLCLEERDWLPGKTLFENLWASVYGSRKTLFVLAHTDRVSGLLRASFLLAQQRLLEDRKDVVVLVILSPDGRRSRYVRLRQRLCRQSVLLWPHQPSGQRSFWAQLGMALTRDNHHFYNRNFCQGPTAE

Toll-like receptor 4 = Toll-like receptor 4 (Homo sapiens, UniProt O00206); assay: Agonist activity at human TLR4 stably expressed in HEK293 cells cotransfected with secreted alkaline phosphatase assessed as induction of NFkappaB activation by quanti-blue SEAP reporter gene based spectrophotometric method; method in brief: as §1

Measured: Activity

Toll-like receptor 2, sequence (O60603 whole entry): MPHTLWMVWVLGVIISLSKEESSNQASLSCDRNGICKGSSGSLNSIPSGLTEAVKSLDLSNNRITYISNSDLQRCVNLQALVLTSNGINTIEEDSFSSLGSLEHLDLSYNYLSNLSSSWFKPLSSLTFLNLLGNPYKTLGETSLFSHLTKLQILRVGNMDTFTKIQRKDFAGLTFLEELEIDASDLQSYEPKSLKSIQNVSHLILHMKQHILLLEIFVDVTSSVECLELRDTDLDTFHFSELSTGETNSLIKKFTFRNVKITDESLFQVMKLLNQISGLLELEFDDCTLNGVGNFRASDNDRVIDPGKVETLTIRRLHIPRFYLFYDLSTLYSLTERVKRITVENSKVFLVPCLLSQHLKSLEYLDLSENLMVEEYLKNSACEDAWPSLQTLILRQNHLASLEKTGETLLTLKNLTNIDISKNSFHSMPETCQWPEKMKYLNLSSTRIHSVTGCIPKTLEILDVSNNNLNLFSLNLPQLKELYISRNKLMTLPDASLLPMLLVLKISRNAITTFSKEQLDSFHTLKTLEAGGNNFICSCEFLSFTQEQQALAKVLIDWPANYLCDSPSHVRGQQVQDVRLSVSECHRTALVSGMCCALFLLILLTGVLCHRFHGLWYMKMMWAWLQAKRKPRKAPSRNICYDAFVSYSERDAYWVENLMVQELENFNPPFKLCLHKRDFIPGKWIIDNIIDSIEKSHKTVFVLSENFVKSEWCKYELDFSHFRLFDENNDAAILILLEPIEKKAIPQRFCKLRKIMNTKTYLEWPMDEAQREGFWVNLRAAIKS
Toll-like receptor 4, sequence (O00206 whole entry): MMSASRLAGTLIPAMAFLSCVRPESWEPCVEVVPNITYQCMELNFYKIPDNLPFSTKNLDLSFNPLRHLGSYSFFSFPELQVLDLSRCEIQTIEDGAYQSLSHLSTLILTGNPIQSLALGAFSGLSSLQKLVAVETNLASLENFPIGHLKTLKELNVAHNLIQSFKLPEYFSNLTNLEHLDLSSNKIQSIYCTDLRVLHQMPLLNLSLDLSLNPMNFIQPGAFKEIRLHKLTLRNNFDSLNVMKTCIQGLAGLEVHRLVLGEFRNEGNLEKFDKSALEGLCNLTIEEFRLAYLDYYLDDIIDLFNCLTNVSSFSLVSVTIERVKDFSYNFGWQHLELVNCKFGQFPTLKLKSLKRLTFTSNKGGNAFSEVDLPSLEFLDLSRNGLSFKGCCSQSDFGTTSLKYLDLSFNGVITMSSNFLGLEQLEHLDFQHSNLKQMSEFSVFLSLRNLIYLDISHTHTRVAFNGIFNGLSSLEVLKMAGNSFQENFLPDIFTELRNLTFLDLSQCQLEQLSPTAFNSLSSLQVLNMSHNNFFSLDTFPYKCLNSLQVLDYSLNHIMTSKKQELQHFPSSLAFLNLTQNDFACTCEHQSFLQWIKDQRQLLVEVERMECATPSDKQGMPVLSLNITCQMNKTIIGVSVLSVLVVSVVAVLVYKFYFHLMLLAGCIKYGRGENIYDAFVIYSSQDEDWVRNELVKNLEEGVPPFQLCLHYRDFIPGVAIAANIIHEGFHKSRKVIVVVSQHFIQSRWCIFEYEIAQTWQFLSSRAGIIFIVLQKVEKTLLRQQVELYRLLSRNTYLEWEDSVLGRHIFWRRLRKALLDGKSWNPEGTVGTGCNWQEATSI

CCCCCn1cc(-c2ccc(C(F)(F)F)cc2)nc1N
inactive: all assays above

CCCCCn1cc(-c2ccc3ccccc3c2)nc1N
inactive: all assays above

CCCCCn1cc(-c2ccccc2C(=O)OC)nc1N
inactive: all assays above

CCCCCn1cc(-c2ccccc2CC)nc1N
inactive: all assays above

CCCCCn1cc(-c2cccc(C)c2)nc1N
inactive: all assays above

CCCCCn1cc(-c2ccccc2C(F)(F)F)nc1N
inactive: all assays above

CCCCCn1cc(-c2cccnc2)nc1N
inactive: all assays above
